Values after ≈ are worked out from the molar mass of the structure shown.
Assays:
[1] = test system: Mycobacterium tuberculosis; assay: Antimycobacterial activity against Mycobacterium tuberculosis H37Rv ATCC 27294 after 28 days by agar dilution method; format: functional; conditions: H37Rv ATCC 27294, 672 h
Procedure, shortened: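 Agar dilution on Middlebrook 7H11 agar tubes with OADC, drug 50 to 0.78 µg/mL, in duplicate. Inoculum from fresh slants adjusted to 1 mg/mL wet weight in 0.05% Tween 80 saline, diluted 10^-2 (~10^7 cfu/mL); 5 µL spotted. Incubated 37 °C, MIC read after 28 days.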

Pantothenate synthetase = biological target: T1, Pantothenate synthetase (Mycobacterium tuberculosis, UniProt P9WIL5); assay: Inhibition of Mycobacterium tuberculosis pantothenate synthetase expressed in Escherichia coli BL21 (DE3)
T1 sequence (P9WIL5 whole entry): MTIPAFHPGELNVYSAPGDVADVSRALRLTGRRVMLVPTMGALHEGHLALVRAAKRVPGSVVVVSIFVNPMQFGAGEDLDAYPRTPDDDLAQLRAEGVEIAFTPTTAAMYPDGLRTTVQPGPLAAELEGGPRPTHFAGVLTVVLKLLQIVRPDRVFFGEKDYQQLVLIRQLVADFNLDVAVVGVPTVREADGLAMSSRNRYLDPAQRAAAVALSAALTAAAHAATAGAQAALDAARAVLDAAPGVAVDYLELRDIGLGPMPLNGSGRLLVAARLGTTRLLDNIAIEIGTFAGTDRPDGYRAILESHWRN
Procedure, shortened: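 panC (Rv3602c) cloned into E. coli BL21(DE3). Coupled assay: reagent mix of NADH, pantoic acid, β-alanine, ATP, phosphoenolpyruvate, MgCl2, myokinase, pyruvate kinase, lactate dehydrogenase; reaction started with PS; A340 read every 12 s for 120 s.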

[2] = Cytotoxicity against mouse RAW264.7 cells at 50 uM after 72 hrs by MTT assay; format: cell-based; conditions: read-out: INH
[3] = biological target: T2, Pantothenate synthetase (Mycobacterium tuberculosis) (UniProt P9WIL5); assay: Binding affinity to Mycobacterium tuberculosis pantothenate synthetase expressed in Escherichia coli BL21 (DE3) assessed as increase in thermal stability
T2 sequence (whole entry): T1 sequence (P9WIL5 whole entry)
Procedure, shortened: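 Differential scanning fluorimetry: protein–ligand complexes heated from 25 °C to 95 °C in 0.1 °C steps with SYPRO Orange dye; melting temperature shift relative to native protein recorded.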

| SMILES | MIC [1] | IC50 (Pantothenate synthetase) | cytotoxicity at 72 h, 50 µM [2] | Tm [3] |
| --- | --- | --- | --- | --- |
| NC(=O)c1c(NC(=O)c2ccc([N+](=O)[O-])o2)sc2c1CCN(S(=O)(=O)c1ccc([N+](=O)[O-])cc1)C2 | 47.9 µM (≈ 25 µg/mL) | > 25 µM | – | – |
| NC(=O)c1c(NC(=O)c2ccc([N+](=O)[O-])o2)sc2c1CCN(C(=O)NCc1ccccc1)C2 | 26.6 µM (≈ 12.5 µg/mL) | 14.1 µM | 24.3% | – |
| NC(=O)c1c(NC(=O)c2ccc([N+](=O)[O-])s2)sc2c1CCN(C(=O)Nc1ccc([N+](=O)[O-])cc1)C2 | 12.1 µM (≈ 6.24 µg/mL) | 9.68 µM | 33.6% | – |
| NC(=O)c1c(NC(=O)c2ccc([N+](=O)[O-])o2)sc2c1CCN(S(=O)(=O)c1ccc(Br)cc1)C2 | 45 µM (≈ 25 µg/mL) | > 25 µM | – | – |
| NC(=O)c1c(NC(=O)c2ccc([N+](=O)[O-])s2)sc2c1CCN(C(=O)NCc1ccccc1)C2 | 25.7 µM (≈ 12.5 µg/mL) | 18.2 µM | 26.1% | – |
| NNC(=O)c1ccncc1 [ISONIAZID] | 0.72 µM (≈ 0.0987 µg/mL) | > 25 µM | – | – |
| NC(=O)c1c(NC(=O)c2ccc([N+](=O)[O-])s2)sc2c1CCN(S(=O)(=O)c1ccc([N+](=O)[O-])cc1)C2 | 9.28 µM (≈ 4.99 µg/mL) | 5.87 µM | 29.2% | 50.4 °C |
| CC[C@@H](CO)NCCN[C@@H](CC)CO [ETHAMBUTOL] | 7.64 µM (≈ 1.56 µg/mL) | > 25 µM | – | – |
| NC(=O)c1c(NC(=O)c2ccc([N+](=O)[O-])o2)sc2c1CCN(C(=O)Nc1ccc(Cl)cc1)C2 | 51 µM (≈ 25 µg/mL) | > 25 µM | – | – |
| COc1ccc(NC(=O)N2CCc3c(sc(NC(=O)c4ccc([N+](=O)[O-])s4)c3C(N)=O)C2)cc1 | 24.9 µM (≈ 12.5 µg/mL) | 14.5 µM | 20.9% | – |
| NC(=O)c1c(NC(=O)c2ccc([N+](=O)[O-])s2)sc2c1CCN(C(=S)Nc1ccc([N+](=O)[O-])cc1)C2 | 11.7 µM (≈ 6.24 µg/mL) | 9.11 µM | 28.6% | – |
| NC(=O)c1c(NC(=O)c2ccc([N+](=O)[O-])o2)sc2c1CCN(S(=O)(=O)c1ccc(F)cc1)C2 | 25.2 µM (≈ 12.5 µg/mL) | 17.6 µM | 22.1% | – |
| NC(=O)c1c(NC(=O)c2ccc([N+](=O)[O-])s2)sc2c1CCN(C(=S)Nc1ccc(F)cc1)C2 | 12.3 µM (≈ 6.24 µg/mL) | 10.2 µM | 26.8% | – |
| COc1ccc(S(=O)(=O)N2CCc3c(sc(NC(=O)c4ccc([N+](=O)[O-])o4)c3C(N)=O)C2)cc1 | 24.6 µM (≈ 12.5 µg/mL) | 20.3 µM | 19.4% | – |
| NC(=O)c1c(NC(=O)c2ccc([N+](=O)[O-])s2)sc2c1CCN(S(=O)(=O)c1ccc(F)cc1)C2 | 12.2 µM (≈ 6.24 µg/mL) | 11.7 µM | 30.2% | – |
| NC(=O)c1c(NC(=O)c2ccc([N+](=O)[O-])o2)sc2c1CCN(C(=S)NCc1ccccc1)C2 | 26.5 µM (≈ 12.9 µg/mL) | 17 µM | 18.1% | – |
| CC(=O)c1ccc(S(=O)(=O)N2CCc3c(sc(NC(=O)c4ccc([N+](=O)[O-])s4)c3C(N)=O)C2)cc1 | 46.7 µM (≈ 25 µg/mL) | > 25 µM | – | – |
| NC(=O)c1c(NC(=O)c2ccc([N+](=O)[O-])o2)sc2c1CCN(C(=S)Nc1ccc(F)cc1)C2 | 25.5 µM (≈ 12.5 µg/mL) | 20.9 µM | 28.1% | – |
| CC(=O)c1ccc(S(=O)(=O)N2CCc3c(sc(NC(=O)c4ccc([N+](=O)[O-])o4)c3C(N)=O)C2)cc1 | 48.2 µM (≈ 25 µg/mL) | > 25 µM | – | – |
| NC(=O)c1c(NC(=O)c2ccc([N+](=O)[O-])o2)sc2c1CCN(C(=S)Nc1ccc([N+](=O)[O-])cc1)C2 | 24.2 µM (≈ 12.5 µg/mL) | 18.7 µM | 28.2% | – |
| NC(=O)c1c(NC(=O)c2ccc([N+](=O)[O-])s2)sc2c1CCN(C(=O)Nc1ccc(Cl)cc1)C2 | 12.3 µM (≈ 6.23 µg/mL) | 10.2 µM | 24.4% | – |
| NC(=O)c1c(NC(=O)c2ccc([N+](=O)[O-])s2)sc2c1CCN(C(=S)NCc1ccccc1)C2 | 19.9 µM (≈ 9.99 µg/mL) | 13.2 µM | 22.2% | – |
| NC(=O)c1c(NC(=O)c2ccc([N+](=O)[O-])s2)sc2c1CCN(C(=S)Nc1ccc(Cl)cc1)C2 | 11.9 µM (≈ 6.24 µg/mL) | 6.28 µM | 21.4% | – |
| CC(=O)N1CCc2c(sc(NC(=O)c3cccs3)c2C(N)=O)C1 | 9.15 µM (≈ 3.2 µg/mL) | > 25 µM | – | – |
| NC(=O)c1c(NC(=O)c2ccc([N+](=O)[O-])o2)sc2c1CCN(C(=O)Nc1ccc([N+](=O)[O-])cc1)C2 | 24.9 µM (≈ 12.5 µg/mL) | 19.8 µM | 36.1% | – |
| NC(=O)c1c(NC(=O)c2ccc([N+](=O)[O-])o2)sc2c1CCN(C(=S)Nc1ccc(Cl)cc1)C2 | 24.7 µM (≈ 12.5 µg/mL) | 19.2 µM | 24.7% | – |
| COc1ccc(NC(=O)N2CCc3c(sc(NC(=O)c4ccc([N+](=O)[O-])o4)c3C(N)=O)C2)cc1 | 53.2 µM (≈ 25.8 µg/mL) | 15.1 µM | – | – |
| COc1ccc(S(=O)(=O)N2CCc3c(sc(NC(=O)c4ccc([N+](=O)[O-])s4)c3C(N)=O)C2)cc1 | 23.9 µM (≈ 12.5 µg/mL) | 19 µM | 24.5% | – |
| NC(=O)c1c(NC(=O)c2ccc([N+](=O)[O-])s2)sc2c1CCN(S(=O)(=O)c1ccc(Br)cc1)C2 | 21.9 µM (≈ 12.5 µg/mL) | 14.2 µM | 26.8% | – |

— ChEMBL document CHEMBL3120119, “Development of novel tetrahydrothieno[2,3-c]pyridine-3-carboxamide based Mycobacterium tuberculosis pantothenate synthetase inhibitors: molecular hybridization from known antimycobacterial leads” (Bioorg Med Chem, 2014)
